Reference: ChEMBL document CHEMBL1127367, “Antiproliferative properties of polyamine analogues: a structure-activity study” (J Med Chem, 1994)

Columns and labels:
[1] = molecular target: Spermidine/spermine N(1)-acetyltransferase (SAT) (Mus musculus) (UniProt Q6P8J2+P48026); assay: […] spermidine/spermine N1-Acetyltransferase (SSAT) activity; assay type: functional; design: concentration or dose not given beside the values
[2] = molecular target: T1, S-adenosylmethionine decarboxylase proenzyme 1 (Mus musculus) (UniProt P0DMN7); assay: Inhibition of S-Adenosyl-methionine decarboxylase (AdoMetDC) activity; assay type: functional; design: concentration or dose not given beside the values
T1 sequence (whole entry): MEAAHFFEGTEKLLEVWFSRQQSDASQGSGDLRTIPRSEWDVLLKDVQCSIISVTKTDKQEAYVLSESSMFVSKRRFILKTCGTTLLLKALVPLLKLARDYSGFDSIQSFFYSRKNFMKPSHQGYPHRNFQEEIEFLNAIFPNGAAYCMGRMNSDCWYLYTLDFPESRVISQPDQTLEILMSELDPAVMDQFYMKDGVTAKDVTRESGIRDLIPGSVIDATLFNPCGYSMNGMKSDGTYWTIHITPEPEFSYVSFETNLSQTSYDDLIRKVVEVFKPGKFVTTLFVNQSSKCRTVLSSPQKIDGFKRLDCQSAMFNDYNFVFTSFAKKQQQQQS

[3] = test system: L1210; assay: Compound level in L1210 cells after 48 hours of incubation at initial concentration of 500 uM is expressed as nmol/10e6 cells; assay type: functional, Mus musculus; design: unit: nmol/10^6 cells
[4] = test system: L1210; assay: Compound was evaluated for its impact on putrescine (Put) levels after 48 hr at concentration 100 uM; assay type: functional, Mus musculus
[5] = test system: L1210; assay: Compound was evaluated for its impact on spermine levels after 48 hr at concentration 100 uM; assay type: functional, Mus musculus
[6] = test system: L1210; assay: Compound was evaluated for its impact on spermidine levels after 48 hr at concentration 500 uM; assay type: functional, Mus musculus
[7] = test system: L1210; assay: In vitro inhibition of L1210 growth after 96 hours.; assay type: functional, cell-based; details: Mus musculus, L1210, 96 h
Method in brief: (§1)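 Log-phase L1210 cultures (0.5–1.0 × 10^5 cells/mL) treated with analogue diluted in sterile water and filter-sterilized. After 48 h, cells were reseeded and grown a further 48 h for the 96 h point. Cells counted by Coulter counter. % growth = (treated − inoculum)/(untreated − inoculum) × 100.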

[8] = test system: L1210; assay: Inhibition of radiolabeled spermidine uptake into L1210 cells in vitro.; assay type: functional, cell-based, Mus musculus
[9] = test system: L1210; assay: Compound was evaluated for its impact on spermidine levels after 48 hr at concentration 100 uM; assay type: functional, Mus musculus
[10] = test system: L1210; assay: Compound was evaluated for its impact on putrescine (Put) levels after 48 hr at concentration 500 uM; assay type: functional, Mus musculus
[11] = molecular target: T2, Ornithine decarboxylase (Mus musculus) (UniProt P00860); assay: Inhibition of ornithine decarboxylase (ODC) activity; assay type: functional; design: concentration or dose not given beside the values
T2 sequence (whole entry): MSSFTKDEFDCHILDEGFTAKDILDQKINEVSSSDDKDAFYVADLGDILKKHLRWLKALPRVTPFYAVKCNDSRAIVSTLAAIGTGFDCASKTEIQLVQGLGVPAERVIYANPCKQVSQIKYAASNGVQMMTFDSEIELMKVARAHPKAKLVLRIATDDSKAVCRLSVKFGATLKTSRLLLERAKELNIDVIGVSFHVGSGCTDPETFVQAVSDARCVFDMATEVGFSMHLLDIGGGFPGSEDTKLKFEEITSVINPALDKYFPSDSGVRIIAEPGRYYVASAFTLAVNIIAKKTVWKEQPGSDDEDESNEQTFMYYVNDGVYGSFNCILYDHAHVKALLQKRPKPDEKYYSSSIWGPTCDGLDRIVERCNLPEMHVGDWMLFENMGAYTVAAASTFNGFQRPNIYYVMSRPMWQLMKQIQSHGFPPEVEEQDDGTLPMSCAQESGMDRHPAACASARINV

[12] = test system: L1210; assay: Compound level in L1210 cells after 48 hours of incubation at initial concentration of 100 uM is expressed as nmol/10e6 cells; assay type: functional, Mus musculus; design: unit: nmol/10^6 cells
[13] = test system: L1210; assay: In vitro inhibition of L1210 growth after 48 hours.; assay type: functional, cell-based; details: Mus musculus, L1210, 48 h; method in brief: as §1
[14] = test system: L1210; assay: Compound was evaluated for its impact on spermine levels after 48 hr at concentration 500 uM; assay type: functional, Mus musculus
[15] = test system: L1210; assay: Compound was evaluated for its impact on spermine […] levels after 48 hr at concentration 500 uM; assay type: functional, Mus musculus
Method in brief: (§2)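 L1210 suspension cultures were grown in RPMI-1640 with 10% NuSerum, 2% HEPES-MOPS and 1 mM aminoguanidine (37 °C, 5% CO2). Log-phase cells were treated for 48 h, then washed twice in cold RPMI-1640 and pelleted. Pellets were extracted with 0.6 N perchloric acid, and supernatants were held at −20 °C until HPLC. Polyamine levels are given as % of untreated controls.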

[16] = test system: S-adenosylmethionine decarboxylase (Mus musculus); assay: Effect of compound on S-Adenosyl-methionine decarboxylase (AdoMetDC) activity expressed as percent of untreated control for (AdoMetDC) (1 uM at 6 hr)
[17] = test system: L1210; assay: Compound was evaluated for its impact on spermine […] levels after 48 hr at concentration 100 uM; assay type: functional, Mus musculus; method in brief: as §2
[18] = molecular target: T2, Ornithine decarboxylase (Mus musculus); assay: Effect of compound on ornithine decarboxylase (ODC)activity expressed as percent of untreated control for ODC (1 uM at 4 h(or 48h))
Method in brief: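 L1210 cells exposed to 1 μM analogue for 4 h, or for 48 h in some cases. ODC activity measured as 14CO2 released from [14C]carboxyl-labeled L-ornithine and expressed as % of untreated control.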

Sequence of Spermidine/spermine N(1)-acetyltransferase (SAT) (Mus musculus) (P48026 whole entry, looked up): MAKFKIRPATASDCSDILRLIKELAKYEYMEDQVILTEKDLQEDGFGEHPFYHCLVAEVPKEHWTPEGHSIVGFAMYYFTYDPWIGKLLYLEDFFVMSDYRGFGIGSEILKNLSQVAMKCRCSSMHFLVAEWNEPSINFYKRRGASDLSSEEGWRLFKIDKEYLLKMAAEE
Sequence of Spermidine/spermine N(1)-acetyltransferase (SAT) (Mus musculus) (Q6P8J2 whole entry, looked up): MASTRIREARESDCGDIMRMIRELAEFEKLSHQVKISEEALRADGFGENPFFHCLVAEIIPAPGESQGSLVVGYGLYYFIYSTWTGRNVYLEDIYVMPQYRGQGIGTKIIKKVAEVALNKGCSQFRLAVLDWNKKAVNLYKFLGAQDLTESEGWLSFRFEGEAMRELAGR

Row | Compound | Activity [1] | Activity [2] | IC50 [7] | Activity [11] | IC50 [13] | Activity [16] | Activity [18] | Activity [3] | Polyamine [4] | Polyamine [5] | Polyamine [6] | Ki [8] | Polyamine [9] | Polyamine [10] | Activity [12] | Polyamine [14] | Polyamine [15] | Polyamine [17]
1 | CCNCCCNCCCNCCCN | 410% | 33% | 2.5 µM | 5% | > 100 µM |  |  | 1.72 | 0% | 11% | 2% | 7.7 µM | 5% | 0% | 1.69 | 11% |  | 
2 | CC(C)(C)NCCCCNCCCCNCCCCNC(C)(C)C |  |  | 3 µM | 100% | > 100 µM | 100% |  |  | 83% | 94% | 58% | 56 µM | 85% | 55% |  | 72% |  | 
3 | CC(C)NCCCNCCCNCCCNC(C)C | 180% | 100% | 1.2 µM | 100% | > 100 µM |  |  |  | 10% |  | 12% | 40 µM | 26% | 0% |  | 53% |  | 64%
4 | CCNCCCNCCCCNCCCN | 150% | 27% |  |  |  |  | 10% |  |  |  |  |  |  |  |  |  |  | 

Further lines, with some results ahead:

Row | Activity [1] | Activity [2] | IC50 [7] | Activity [11] | IC50 [13] | Activity [16] | Activity [18] | Compound | Activity [3] | Polyamine [4] | Polyamine [5] | Polyamine [6] | Ki [8] | Polyamine [9] | Polyamine [10] | Activity [12] | Polyamine [14] | Polyamine [15] | Polyamine [17]
5 | 140% | 45% | 0.32 µM | 4% | > 100 µM |  |  | CNCCCCNCCCCNCCCCNC | 1.03 | 0% | 30% | 0% | 0.97 µM | 0% | 0% | 1.49 | 27% |  | 
6 | 300% | 40% |  | 3% | > 100 µM |  |  | CNCCCNCCCCNCCCNC | 1.24 | 0% | 21% | 0% | 1.1 µM | 0% | 0% | 1.26 |  | 24% | 
